Measured values as given in PubChem BioAssay AID504486 (The Scripps Research Institute Molecular Screening Center, 2011).
Activity calls are given as the source filed them.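 Rule for the calls: active = mass spectrometry shows covalent labeling of the catalytic serine in PAFAH2, a platelet-activating factor hydrolase; inactive = no covalent labeling of that serine detected.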

Target: Platelet-activating factor acetylhydrolase 2, cytoplasmic (Homo sapiens) (UniProt Q99487)
Experiment: PAFAH2 active-site binding mode – biophysical, LC-MS/MS, purified enzyme, mechanism study for PAFAH2 inhibitor project, late-stage follow-up (AID 504486)
Conditions: purified PAFAH2, LC-MS/MS active-site serine labeling
Method in brief: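 Test system: recombinant human PAFAH2 / Timing: 30 min compound exposure at room temperature / Technique: LC-MS/MS of tryptic peptides, searching for +97.053 Da serine adduct / Read-out: active-site serine covalent modification, yes or no / Benchmarks: DMSO-only enzyme sample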

- outcome: active
Structure (SMILES): O=C(N1CCCC1)n1ncc(-c2ccc(-c3ccccc3)cc2)n1
